Here are results for 19 molecules from ChEMBL document CHEMBL1156901, “Novel matrix metalloproteinase inhibitors derived from quinoxalinone scaffold (Part I)” (Bioorg Med Chem, 2010).

pIC50: −log10 of the molar value. The source made the active and inactive calls. The rule behind the calls is not given here.

Assay [1] addresses 72 kDa type IV collagenase (Homo sapiens, UniProt P08253). Put plainly: Inhibition of MMP2. The procedure, abridged:
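Gelatinase A (MMP-2) with succinylated gelatin substrate and inhibitor in 50 mM sodium borate, pH 8.5, incubated 30 min at 37 °C. 0.03% trinitrobenzenesulfonic acid then added for a further 20 min. Absorbance read at 450 nm.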

Assay [2] addresses Aminopeptidase N (Sus scrofa) (UniProt P15145). Put plainly: Inhibition of APN assessed as substrate hydrolysis by UV/vis spectrophotometer.
The next assay concerns HL-60. Briefly: Antiproliferative activity against human HL60 cells after 48 hrs by MTT assay. It is filed as functional, cell-based. The method, boiled down: (§1)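 RPMI1640 with 10% FBS, 37 °C, 5% CO2. Cells seeded at 10,000 per well and grown 4 h in complete medium. Compound added at 1600, 800, 400, 200 or 100 µg/ml for 48 h. 0.5% MTT then added for 4 h, formazan dissolved in DMSO over 15 min, OD read at 570 nm. IC50 taken as concentration giving 50% growth inhibition.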

The test system of another assay is K562. Briefly: Antiproliferative activity against human K562 cells after 48 hrs by MTT assay. It is filed as functional, cell-based. The procedure, abridged: as §1
For orientation: Tetrazolium assays rely on reduction of a dye to a coloured formazan, in cell work by metabolically active cells.

For a further assay, the system named is SK-OV-3. Put plainly: Antiproliferative activity against human SKOV3 cells after 48 hrs by MTT assay. It counts as functional, cell-based. The conditions noted are these: SK-OV-3, 48 h. The method, boiled down: as §1

Sequence of 72 kDa type IV collagenase (P08253 whole entry): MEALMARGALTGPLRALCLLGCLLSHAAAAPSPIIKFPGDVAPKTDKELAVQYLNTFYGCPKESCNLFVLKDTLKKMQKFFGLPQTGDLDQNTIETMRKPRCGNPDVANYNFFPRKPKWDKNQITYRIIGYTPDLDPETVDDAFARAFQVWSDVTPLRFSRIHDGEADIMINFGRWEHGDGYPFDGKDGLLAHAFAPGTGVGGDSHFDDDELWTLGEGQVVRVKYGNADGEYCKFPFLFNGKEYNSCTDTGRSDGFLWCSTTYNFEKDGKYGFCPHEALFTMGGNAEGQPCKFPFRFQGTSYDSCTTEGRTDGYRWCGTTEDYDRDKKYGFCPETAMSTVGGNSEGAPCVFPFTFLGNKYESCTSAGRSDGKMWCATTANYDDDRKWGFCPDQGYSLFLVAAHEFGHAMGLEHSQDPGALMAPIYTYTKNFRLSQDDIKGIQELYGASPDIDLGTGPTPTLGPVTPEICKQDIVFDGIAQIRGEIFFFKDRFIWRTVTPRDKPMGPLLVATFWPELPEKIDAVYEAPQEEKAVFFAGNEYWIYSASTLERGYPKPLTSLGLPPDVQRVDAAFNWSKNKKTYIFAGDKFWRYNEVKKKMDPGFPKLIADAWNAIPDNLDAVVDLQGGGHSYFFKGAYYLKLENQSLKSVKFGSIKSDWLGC
Sequence of Aminopeptidase N (Sus scrofa) (P15145 whole entry, looked up): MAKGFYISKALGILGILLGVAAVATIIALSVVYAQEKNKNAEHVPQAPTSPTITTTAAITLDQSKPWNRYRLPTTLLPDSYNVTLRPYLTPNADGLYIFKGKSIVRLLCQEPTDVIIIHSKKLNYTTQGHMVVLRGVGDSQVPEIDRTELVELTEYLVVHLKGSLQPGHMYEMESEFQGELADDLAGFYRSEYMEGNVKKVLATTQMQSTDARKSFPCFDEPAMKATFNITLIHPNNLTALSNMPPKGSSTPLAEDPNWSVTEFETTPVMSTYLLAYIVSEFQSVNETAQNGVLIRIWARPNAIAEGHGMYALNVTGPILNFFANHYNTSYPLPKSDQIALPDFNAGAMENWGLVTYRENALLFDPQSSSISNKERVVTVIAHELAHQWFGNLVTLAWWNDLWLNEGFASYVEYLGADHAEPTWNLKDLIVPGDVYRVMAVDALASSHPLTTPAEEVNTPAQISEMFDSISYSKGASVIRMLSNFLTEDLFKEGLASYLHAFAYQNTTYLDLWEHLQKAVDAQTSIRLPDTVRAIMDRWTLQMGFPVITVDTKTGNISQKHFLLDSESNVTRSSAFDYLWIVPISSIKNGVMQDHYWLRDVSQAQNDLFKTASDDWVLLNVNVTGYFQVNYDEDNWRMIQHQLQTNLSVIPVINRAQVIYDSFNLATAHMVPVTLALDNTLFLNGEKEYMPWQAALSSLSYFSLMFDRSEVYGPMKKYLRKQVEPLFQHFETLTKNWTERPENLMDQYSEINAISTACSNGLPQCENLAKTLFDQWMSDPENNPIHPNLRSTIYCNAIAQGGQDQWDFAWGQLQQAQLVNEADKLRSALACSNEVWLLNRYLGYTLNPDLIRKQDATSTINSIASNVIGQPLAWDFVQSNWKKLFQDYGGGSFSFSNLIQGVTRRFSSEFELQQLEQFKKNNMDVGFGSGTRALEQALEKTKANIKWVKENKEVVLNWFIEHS

Turning to `COC(=O)C(CC(C)C)NC(=O)[C@@H](Cc1ccccc1)NC(=O)Cn1c(=O)c(C)nc2ccccc21` (stereo not given in full), the pIC50 in assay [1] is 2.76. Moreover, the IC50 result in assay [2] is “Not Active”.

`CCCCNC(=O)[C@H](Cc1ccccc1)NC(=O)Cn1c(=O)c(C)nc2ccccc21` showed a negative-log IC50 (pIC50) in assay [1] of 3.97. The IC50 result in assay [2] is reported as “Not Active”.

In turn, `Cc1nc2ccccc2n(CC(=O)N[C@@H](Cc2ccccc2)C(=O)NC(C)C)c1=O` showed a pIC50 in assay [1] of 2.03. Also, the IC50 entry in assay [2] was “Not Active”.

As for `Cc1nc2ccccc2n(CC(=O)N[C@@H](Cc2ccccc2)C(=O)Nc2ccc(Cl)c(Cl)c2)c1=O`, the figures for the pIC50 (in assay [1]; in the assay with SK-OV-3) were 4.58 and 2.52, respectively. In addition, the outcome in the assay on HL-60 and with K562 was inactive. Also, the IC50 entry in assay [2] is reported as “Not Active”.

Regarding `COc1ccc(/C=C/C(=O)N2C[C@@H](NC(=O)c3cccnc3)C[C@H]2C(=O)NO)cc1OC`, the results for the pIC50 (in assay [1]; in the assay on SK-OV-3) were 5.25 and 3.68, respectively. In assay [2], the IC50 entry is “Not Active”.

In assay [1], `Cc1cccc(NC(=O)[C@H](Cc2ccccc2)NC(=O)Cn2c(=O)c(C)nc3ccccc32)c1` showed a pIC50 of 2.19. The IC50 entry in assay [2] is “Not Active”.

Regarding `COC(=O)CCCNC(=O)[C@H](Cc1ccccc1)NC(=O)Cn1c(=O)c(C)nc2ccccc21`, the pIC50 in assay [1] was 2.56. Also, the IC50 result in assay [2] is given as “Not Active”.

As to `Cc1ccc(NC(=O)[C@H](Cc2ccccc2)NC(=O)Cn2c(=O)c(C)nc3ccccc32)cc1`, the values for the pIC50 (in assay [1]; in the assay on SK-OV-3) were 4.98 and 2.70, respectively. The result in the assay on HL-60 and with K562 was inactive. Also, in assay [2], the IC50 entry is “Not Active”.

With `Cc1nc2ccccc2n(CC(=O)N[C@@H](Cc2ccccc2)C(=O)Nc2ccc(Cl)cc2)c1=O`, the pIC50 in assay [1] is 3.20. Further, the IC50 entry in assay [2] is “Not Active”.

Molecule `CCN(CC)C(=O)[C@H](Cc1ccccc1)NC(=O)Cn1c(=O)c(C)nc2ccccc21` showed a pIC50 in assay [1] of 3.98. The IC50 result in assay [2] is “Not Active”.

Consider `Cc1nc2ccccc2n(CC(=O)N[C@@H](Cc2ccccc2)C(=O)Nc2ccc(F)cc2)c1=O`, for which the pIC50 in assay [1] was 3.91. Besides, the IC50 entry in assay [2] is “Not Active”.

`Cc1nc2ccccc2n(CC(=O)N[C@@H](Cc2ccccc2)C(=O)Nc2ccc(F)c(F)c2)c1=O` gave a pIC50 in assay [1] of 4.62. Moreover, the IC50 result in assay [2] is given as “Not Active”.

Molecule `COC(=O)CCCCCNC(=O)[C@H](Cc1ccccc1)NC(=O)Cn1c(=O)c(C)nc2ccccc21` gave a pIC50 in assay [1] of 1.94. Moreover, the IC50 entry in assay [2] is reported as “Not Active”.

Molecule `CCCNC(=O)[C@H](Cc1ccccc1)NC(=O)Cn1c(=O)c(C)nc2ccccc21` showed a pIC50 in assay [1] of 4.25. The IC50 entry in assay [2] is given as “Not Active”.

`Cc1nc2ccccc2n(CC(=O)N[C@@H](Cc2ccccc2)C(=O)Nc2cccnc2)c1=O` had a pIC50 in assay [1] of 4.52. Also, the IC50 entry in assay [2] was “Not Active”.

In turn, `Cc1ccccc1NC(=O)[C@H](Cc1ccccc1)NC(=O)Cn1c(=O)c(C)nc2ccccc21` had a negative-log IC50 (pIC50) in assay [1] of 4.43. In assay [2], the IC50 result was “Not Active”.

Turning to `Cc1nc2ccccc2n(CC(=O)N[C@@H](Cc2ccccc2)C(=O)Nc2ccc(F)c(Cl)c2)c1=O`, the pIC50 in assay [1] was 2.87. Besides, the IC50 result in assay [2] is listed as “Not Active”.

Regarding `Cc1nc2ccccc2n(CC(=O)N[C@@H](Cc2ccccc2)C(=O)Nc2ccc(Br)cc2)c1=O`, the pIC50 in assay [1] is 2.70. Further, the IC50 entry in assay [2] is “Not Active”.

Regarding `Cc1nc2ccccc2n(CC(=O)N[C@@H](Cc2ccccc2)C(=O)Nc2ccccc2)c1=O`, in assay [1], the pIC50 is 4.24. In assay [2], the IC50 result is listed as “Not Active”.

In general, pIC50 refers to −log10 of the IC50, conventionally taken in molar units. A low value points to a large IC50.
